The species entered for one assay is Cavia porcellus. Briefly: Inhibition of the electrically induced muscle contractions was determined using the guinea pig ileum. The assay is classed as functional. Put shortly: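 Intact ileum segments (about 3 cm) suspended under 1 g tension in modified Krebs buffer containing 1.20 mM MgSO4. Field-stimulated with square-wave pulses at 0.1 Hz, 0.5 ms, supramaximal voltage. Cumulative concentrations were each given time for maximal response before the next.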

Assay [1] deals with Delta-type opioid receptor (Rattus norvegicus, UniProt P33533). Briefly: Binding affinity of compound evaluated for Opioid receptor delta 1 isolated from rat brain.
The species named for another assay is Mus musculus. Kind of assay: Inhibition of the electrically induced muscle contractions was determined using the mouse vas deferens. It is filed as functional. Put shortly:
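Vas deferens segments in Krebs buffer, placed between platinum electrodes with isometric force recording at 0.5 g resting tension. Stimulated with 400 ms trains (1 ms pulses, 10 Hz, supramaximal voltage). Cumulative concentrations were each allowed maximal effect before the next.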

The results in this text go back to ChEMBL document CHEMBL1145968, “3-(alphaR)-alpha-((2S,5R)-4-allyl-2,5-dimethyl-1-piperazinyl)-3-hydroxybenzyl)-N-alkyl-N-arylbenzamides: potent, non-peptidic agonists of both the micro and delta opioid receptors” (J Med Chem, 2003).

Delta-type opioid receptor, sequence (P33533 whole entry): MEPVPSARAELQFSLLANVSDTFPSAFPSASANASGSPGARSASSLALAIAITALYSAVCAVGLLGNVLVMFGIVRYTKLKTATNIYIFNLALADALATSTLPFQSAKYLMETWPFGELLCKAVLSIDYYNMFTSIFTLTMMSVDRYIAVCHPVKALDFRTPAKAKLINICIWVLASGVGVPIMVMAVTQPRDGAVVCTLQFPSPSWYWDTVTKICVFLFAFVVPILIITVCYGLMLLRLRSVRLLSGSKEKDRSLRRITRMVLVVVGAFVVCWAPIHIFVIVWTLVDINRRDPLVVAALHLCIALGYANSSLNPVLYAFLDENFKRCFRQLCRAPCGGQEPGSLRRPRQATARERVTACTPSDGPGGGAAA

In the case of `C=CCN1C[C@H](C)N([C@@H](c2cccc(O)c2)c2cccc(C(=O)N(C)c3cccc(F)c3)c2)C[C@H]1C` (stereo in doubt; 32), the EC50 in the assay listed under Cavia porcellus was found to be 1800 nM; in the assay listed under Mus musculus, 25.3 nM. The Ki in assay [1] is 11.4 nM.

Turning to `C=CCN1C[C@H](C)N([C@H](c2cccc(O)c2)c2cccc(C(=O)N(C)c3ccccc3)c2)C[C@H]1C`, the EC50 came out at 1.22 nM in the assay listed under Cavia porcellus (Cavia porcellus, Ileum) and 0.47 nM in the assay filed under Mus musculus (Mus musculus).

Consider `C=CCN1C[C@H](C)N([C@@H](c2cccc(O)c2)c2cccc(C(=O)N(CCCC)c3ccccc3)c2)C[C@H]1C`, for which the EC50 in the assay filed under Cavia porcellus (Cavia porcellus, Ileum) was found to be 41 nM; in the assay listed under Mus musculus (Mus musculus) it was 1.7 nM.

As for `C=CCN1C[C@H](C)N([C@@H](c2cccc(O)c2)c2cccc(C(=O)N(C)c3ccccc3)c2)C[C@H]1C`, the half-maximal effective concentration (EC50) in the assay listed under Cavia porcellus (Cavia porcellus, Ileum) came to 59.5 nM; in the assay listed under Mus musculus (Mus musculus), 1.7 nM. For the same compound, the Ki in assay [1] was 1.37 nM.

In the case of `C=CCN1C[C@H](C)N([C@@H](c2cccc(O)c2)c2cccc(C(=O)N(C)c3ccc(F)cc3)c2)C[C@H]1C`, the EC50 was found to be 0.67 nM in the assay filed under Cavia porcellus (Cavia porcellus, Ileum) and 1.1 nM in the assay filed under Mus musculus (Mus musculus). The same compound displayed an inhibition constant (Ki) in assay [1] of 1.4 nM.

On to `C=CCN1C[C@H](C)N([C@H](c2cccc(O)c2)c2cccc(C(=O)N(CC)CC)c2)C[C@H]1C`, for which the EC50 was 4.35 nM in the assay listed under Cavia porcellus (Cavia porcellus, Ileum) and 5.85 nM in the assay listed under Mus musculus (Mus musculus). In addition, the Ki in assay [1] was 2.1 nM.

Turning to `C=CCN1C[C@H](C)N([C@@H](c2cccc(O)c2)c2cccc(C(=O)N3CCCc4ccccc43)c2)C[C@H]1C`, the EC50 in the assay filed under Cavia porcellus (Cavia porcellus, Ileum) stood at 11.5 nM; in the assay listed under Mus musculus (Mus musculus) it was 1.05 nM. Besides, the Ki in assay [1] is 1.18 nM.

With `C=CCN1C[C@H](C)N([C@@H](c2cccc(O)c2)c2cccc(C(=O)N(C)c3ccc(Cl)cc3)c2)C[C@H]1C`, the EC50 in the assay listed under Cavia porcellus (Cavia porcellus, Ileum) turned out to be 4.9 nM; in the assay filed under Mus musculus (Mus musculus), 2.6 nM. Besides, in assay [1], the Ki was 2.73 nM.

Consider `C=CCN1C[C@H](C)N([C@@H](c2cccc(O)c2)c2cccc(C(=O)N(C)Cc3ccccc3)c2)C[C@H]1C`, for which the EC50 in the assay filed under Cavia porcellus (Cavia porcellus, Ileum) came out at 6.07 nM; in the assay filed under Mus musculus (Mus musculus), 5.6 nM.

On to `C=CCN1C[C@H](C)N([C@@H](c2cccc(O)c2)c2cccc(C(=O)N(CC)c3ccccc3)c2)C[C@H]1C`, for which the EC50 in the assay filed under Cavia porcellus (Cavia porcellus, Ileum) is 0.94 nM; in the assay filed under Mus musculus (Mus musculus), 0.96 nM. In assay [1], the affinity corresponds to a Ki of 2.17 nM.

As to `C=CCN1C[C@H](C)N([C@@H](c2cccc(O)c2)c2cccc(C(=O)N(c3ccccc3)C3CC3)c2)C[C@H]1C`, the EC50 in the assay filed under Cavia porcellus (Cavia porcellus, Ileum) is 1.23 nM; in the assay filed under Mus musculus (Mus musculus) it was 1.42 nM. The compound also displayed an inhibitory constant (Ki) in assay [1] of 1.92 nM.

For the compound `C=CCN1C[C@H](C)N([C@@H](c2cccc(O)c2)c2cccc(C(=O)N(CCC)c3ccc(F)cc3)c2)C[C@H]1C`, the EC50 in the assay listed under Cavia porcellus (Cavia porcellus, Ileum) is 1050 nM; in the assay listed under Mus musculus (Mus musculus), 0.68 nM. Affinity in assay [1] was put at a Ki of 2.75 nM.

In the case of `C=CCN1C[C@H](C)N([C@@H](c2cccc(O)c2)c2cccc(C(=O)N(C)CCc3ccccc3)c2)C[C@H]1C`, the EC50 is 6.6 nM in the assay listed under Cavia porcellus (Cavia porcellus, Ileum) and 0.34 nM in the assay filed under Mus musculus (Mus musculus).

`C=CCN1C[C@H](C)N([C@@H](c2cccc(O)c2)c2cccc(C(=O)N(C)c3ccccc3F)c2)C[C@H]1C`: the EC50 in the assay filed under Cavia porcellus (Cavia porcellus, Ileum) stood at 4.1 nM; in the assay listed under Mus musculus (Mus musculus), 0.69 nM.

Consider `C=CCN1C[C@H](C)N(C(c2ccc(C(=O)N(CC)CC)cc2)c2cccc(O)c2)C[C@H]1C` (single isomer, unassigned), for which the concentration giving a half-maximal response (EC50) in the assay listed under Cavia porcellus (Cavia porcellus, Ileum) amounted to 150 nM; in the assay filed under Mus musculus (Mus musculus), 0.2 nM. Besides, the Ki in assay [1] is 1.8 nM.

Regarding `C=CCN1C[C@H](C)N([C@@H](c2cccc(O)c2)c2cccc(C(=O)N(C)c3ccc(OC)cc3)c2)C[C@H]1C`, the EC50 was found to be 1.1 nM in the assay filed under Cavia porcellus (Cavia porcellus, Ileum) and 0.36 nM in the assay filed under Mus musculus (Mus musculus). Also, affinity in assay [1] was put at a Ki of 2.01 nM.

`C=CCN1C[C@H](C)N([C@@H](c2cccc(O)c2)c2cccc(C(=O)N(CC)c3ccc(F)cc3)c2)C[C@H]1C`: the half-maximal effective concentration (EC50) in the assay filed under Cavia porcellus (Cavia porcellus, Ileum) was 4 nM; in the assay filed under Mus musculus (Mus musculus), 1.4 nM.

As to `C=CCN1C[C@H](C)N([C@@H](c2cccc(O)c2)c2cccc(C(=O)N(C)c3ccccc3C(F)(F)F)c2)C[C@H]1C`, the EC50 in the assay listed under Cavia porcellus (Cavia porcellus, Ileum) was 5.6 nM; in the assay listed under Mus musculus (Mus musculus), 0.95 nM.

In the case of `C=CCN1C[C@H](C)N([C@@H](c2cccc(O)c2)c2cccc(C(=O)N(C)c3ccc([N+](=O)[O-])cc3)c2)C[C@H]1C`, the EC50 in the assay listed under Cavia porcellus (Cavia porcellus, Ileum) amounted to 4.1 nM; in the assay listed under Mus musculus (Mus musculus), 2.3 nM.

For `C=CCN1C[C@H](C)N([C@@H](c2cccc(O)c2)c2cccc(C(=O)N(CCC)c3ccccc3)c2)C[C@H]1C`, the EC50 was 18 nM in the assay listed under Cavia porcellus (Cavia porcellus, Ileum) and 2.4 nM in the assay filed under Mus musculus (Mus musculus). The same compound yielded an inhibition constant Ki in assay [1] of 1.26 nM.

As for `C=CCN1C[C@H](C)N([C@@H](c2cccc(O)c2)c2cccc(C(=O)N(C)c3cccc(F)c3)c2)C[C@H]1C` (stereo in doubt; 24), the values for the EC50 in the assay listed under Cavia porcellus and in the assay listed under Mus musculus were 3.4 nM and 0.79 nM, respectively. In addition, affinity in assay [1] was put at a Ki of 0.18 nM.

As usually defined, the EC50 is the concentration at which the effect is half-maximal. Low readings indicate a more potent agent, high ones a less potent agent. A word on the Ki: it is a measure of affinity in units of concentration, obtained from inhibition or displacement. Higher therefore signals lower affinity.
